Experimental findings from ChEMBL document CHEMBL1157317, “Vanillic acid glycoside and quinic acid derivatives from Gardeniae Fructus” (J Nat Prod, 2006) are described below.

Assay [1] concerns Radical scavenging activity. Description: Antioxidant activity assessed as DPPH free radical scavenging activity relative to control. It counts as functional. The method in brief: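 Test samples in EtOH mixed with 100 µM ethanolic DPPH, incubated 30 min at 37 °C; absorbance read at 515 nm. Percent inhibition calculated against ethanol-treated control; IC50 taken as concentration scavenging 50% of DPPH radicals.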

The nature of assay [2]: Antioxidant activity assessed as superoxide anion scavenging activity by xanthine oxidase oxidation system relative to control. It counts as functional. The method in brief: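 Superoxide produced by xanthine oxidase (1.4 × 10-8 units) with 0.1 mM xanthine in 40 mM sodium carbonate buffer pH 10.2 containing 0.1 mM EDTA, 50 µg/mL BSA and […]; 20 min at 25 °C, stopped with CuCl2. Formazan read at 560 nm; IC50 as concentration scavenging 50% of superoxide.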

Assay [3] is described as follows: Antioxidant activity assessed as inhibition of 2,2'-azobis(2-amidinopropane)dihydrochloride-induced lipid peroxidation at 3.125 ug/ml by ferric thiocyanate system relative to control. It counts as functional. A digest of the protocol: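 Linoleic acid emulsified in Tween, peroxidation induced by AAPH; oxidation followed by ferric thiocyanate method.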
Assay [4] deals with Human immunodeficiency virus type 1 integrase (Human immunodeficiency virus 1, UniProt Q7ZJM1). Description: Inhibition of HIV1 recombinant integrase expressed in Escherichia coli.
Human immunodeficiency virus type 1 integrase, sequence (Q7ZJM1 whole entry): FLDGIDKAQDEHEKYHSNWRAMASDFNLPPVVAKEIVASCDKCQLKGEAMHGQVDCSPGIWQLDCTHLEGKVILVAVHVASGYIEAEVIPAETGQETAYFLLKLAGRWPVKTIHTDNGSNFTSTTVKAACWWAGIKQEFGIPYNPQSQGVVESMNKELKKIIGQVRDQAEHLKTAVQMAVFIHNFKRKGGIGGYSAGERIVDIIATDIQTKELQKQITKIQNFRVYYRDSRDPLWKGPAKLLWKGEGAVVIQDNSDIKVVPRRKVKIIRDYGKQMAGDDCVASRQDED

Values after ≈ are worked out from the molar mass of the structure shown. Some results are limits rather than exact numbers.

Turning to `CCOC(=O)[C@]1(O)C[C@@H](O)[C@@H](OC(=O)/C=C/c2cc(OC)c(O)c(OC)c2)[C@H](OC(=O)/C=C/c2ccc(O)c(O)c2)C1`, the 50% inhibitory concentration (IC50) in assay [1] was 6.1 µg/mL (≈ 10.4 µM); in assay [2] it was 2 µg/mL (≈ 3.4 µM); in assay [4], 73.9 µM. In addition, in assay [3], the inhibition came to 54.9%.
In the same order, the values of `CCOC(=O)[C@@]1(O)C[C@@H](OC(=O)/C=C/c2ccc(O)c(O)c2)[C@H](O)[C@H](OC(=O)/C=C/c2cc(OC)c(O)c(OC)c2)C1` are 9.5 µg/mL (≈ 16.1 µM), 2.7 µg/mL (≈ 4.59 µM), 80.5 µM and 53.8%.
In the case of `O=C(/C=C/c1ccc(O)c(O)c1)O[C@@H]1C[C@](O)(C(=O)O)C[C@@H](OC(=O)/C=C/c2ccc(O)c(O)c2)[C@H]1O`, the IC50 in assay [1] is 5.6 µg/mL (≈ 10.8 µM); in assay [2] it was 2.9 µg/mL (≈ 5.62 µM); in assay [4], 11.4 µM. Besides, the inhibition in assay [3] stood at 51.5%.
Turning to `COC(=O)[C@]1(O)C[C@@H](O)[C@@H](OC(=O)/C=C/c2cc(OC)c(O)c(OC)c2)[C@H](OC(=O)/C=C/c2ccc(O)c(O)c2)C1`, the IC50 in assay [1] was 8.3 µg/mL (≈ 14.4 µM); in assay [2], 1.8 µg/mL (≈ 3.13 µM); in assay [4], 33.8 µM. In addition, in assay [3], the inhibition came out at 56%.
As for `COc1cc(C(=O)O)ccc1O[C@@H]1O[C@H](COC(=O)/C=C/c2cc(OC)c(O)c(OC)c2)[C@@H](O)[C@H](O)[C@H]1O`, the IC50 is 22.7 µg/mL (≈ 42.3 µM) in assay [1], 46.3 µg/mL (≈ 86.3 µM) in assay [2] and over 186 µM in assay [4]. In assay [3], the inhibition is 38.4%.
In the same order, the values of `COC(=O)C1=CO[C@@H](O[C@@H]2O[C@H](CO)[C@@H](O)[C@H](O)[C@H]2O)[C@@H]2C(CO)=CC[C@H]12` [GENIPOSIDE] are over 50 µg/mL, over 50 µg/mL, over 257 µM and 2%.
Regarding `O=C(O)/C=C/c1ccc(O)c(O)c1` [CAFFEIC ACID], the IC50 in assay [1] amounted to 3.2 µg/mL (≈ 17.8 µM); in assay [2], 0.5 µg/mL (≈ 2.78 µM). The inhibition in assay [3] was 54.1%.
As for `Oc1ccc(/C=C/c2cc(O)cc(O)c2)cc1` [RESVERATROL], the IC50 in assay [1] stood at 17.1 µg/mL (≈ 74.9 µM); in assay [2], 37.9 µg/mL (≈ 166 µM). Besides, the inhibition in assay [3] stood at 39.1%.
For the molecule `O=C(/C=C/c1ccc(O)c(O)c1)O[C@H]1[C@H](O)C[C@](O)(C(=O)O)C[C@H]1OC(=O)/C=C/c1ccc(O)c(O)c1`, the IC50 is 5.9 µg/mL (≈ 11.4 µM) in assay [1], 3.3 µg/mL (≈ 6.39 µM) in assay [2] and 10.5 µM in assay [4]. Besides, the inhibition in assay [3] stood at 51.7%.
In the case of `COC(=O)[C@@]1(O)C[C@@H](OC(=O)/C=C/c2ccc(O)c(O)c2)[C@H](O)[C@H](OC(=O)/C=C/c2cc(OC)c(O)c(OC)c2)C1`, the concentration for half-maximal inhibition (IC50) is 8.5 µg/mL (≈ 14.8 µM) in assay [1], 2.2 µg/mL (≈ 3.83 µM) in assay [2] and 41.1 µM in assay [4]. For the same molecule, the inhibition in assay [3] was found to be 54.7%.
For `CCOC(=O)[C@]1(O)C[C@@H](O)[C@@H](O)[C@H](OC(=O)/C=C/c2ccc(O)c(O)c2)C1` [ETHYL CHLOROGENATE], the figures for the 50% inhibitory concentration (IC50) in assay [1], in assay [2] and in assay [4] were 7.1 µg/mL (≈ 18.6 µM), 1 µg/mL (≈ 2.62 µM) and 116 µM, respectively. Also, in assay [3], the inhibition worked out at 51.1%.
As for `O=C(O)C1=CO[C@@H](O[C@@H]2O[C@H](CO)[C@@H](O)[C@H](O)[C@H]2O)[C@@H]2C(CO)=CC[C@H]12` [GENIPOSIDIC ACID], the IC50 in assay [1] is over 50 µg/mL; in assay [2], over 50 µg/mL; in assay [4], over 267 µM. For the same molecule, the inhibition in assay [3] turned out to be 4.8%.
Take `O=c1c(O[C@@H]2O[C@H](CO)[C@@H](O)[C@H](O)[C@H]2O)c(-c2ccc(O)c(O)c2)oc2cc(O)cc(O)c12` [ISOQUERCETIN]: the IC50 in assay [1] came to 16.6 µg/mL (≈ 35.7 µM); in assay [2], 3.4 µg/mL (≈ 7.32 µM). Further, the inhibition in assay [3] turned out to be 49.9%.
Taken in the same sequence, the figures for `O=C1O[C@H]([C@@H](O)CO)C(O)=C1O` [ASCORBIC ACID] were 5.5 µg/mL (≈ 31.2 µM), over 50 µg/mL and 44.1%.
Take VITAMIN E [listing 1 of 2 here]: the inhibition in assay [3] was found to be 61.2%.
On to `O=C(O)c1ccc(O)c(O)c1` [PROTOCATECHUIC ACID], for which the IC50 in assay [1] came to 6.9 µg/mL (≈ 44.8 µM); in assay [2], 13 µg/mL (≈ 84.3 µM). The inhibition in assay [3] amounted to 38.1%.
In the same order, the values of `O=c1c(O)c(-c2ccc(O)c(O)c2)oc2cc(O)cc(O)c12` [QUERCETIN] are 5.9 µg/mL (≈ 19.5 µM), over 50 µg/mL and 54.2%.
For the molecule VITAMIN E [listing 2 of 2 here], the IC50 in assay [1] was 9.4 µg/mL; in assay [2] it was over 50 µg/mL.
